In ChEMBL document CHEMBL2057127, “Design, synthesis, modeling, biological evaluation and photoaffinity labeling studies of novel series of photoreactive benzamide probes for histone deacetylase 2” (Bioorg Med Chem Lett, 2012):
Active and inactive are the calls of the source. The rule behind the calls is not given here.

Key:
Histone deacetylase 1 [1] = target: T1, Histone deacetylase 1 (Homo sapiens, UniProt Q13547); assay: Inhibition of human recombinant HDAC1 using Boc-L-Lys (Ac)-AMC as substrate preincubated with compound for 5 mins measured after 35 mins by spectrofluorometric analysis
[2] = target: Histone deacetylase 3 (Homo sapiens) (UniProt O15379); assay: Inhibition of human recombinant HDAC3 using Boc-L-Lys (Ac)-AMC as substrate at 10 uM by spectrofluorometric analysis; conditions: TDE = time-dependent effect
Histone deacetylase 2 [3] = target: T2, Histone deacetylase 2 (Homo sapiens, UniProt Q92769); assay: Inhibition of human recombinant HDAC2 using Boc-L-Lys (Ac)-AMC as substrate preincubated with compound for 24 hrs measured after 35 mins by spectrofluorometric analysis
Histone deacetylase 2 [4] = target: T2, Histone deacetylase 2; assay: Inhibition of human recombinant HDAC2 using Boc-L-Lys (Ac)-AMC as substrate preincubated with compound for 3 hrs measured after 35 mins by spectrofluorometric analysis
Histone deacetylase 2 [5] = target: T2, Histone deacetylase 2; assay: Inhibition of human recombinant HDAC2 using Boc-L-Lys (Ac)-AMC as substrate preincubated with compound for 5 mins measured after 35 mins by spectrofluorometric analysis
[6] = target: T3, Histone deacetylase 8 (Homo sapiens) (UniProt Q9BY41); assay: Inhibition of human recombinant HDAC8 using BML-KI-178 as substrate at 10 uM by spectrofluorometric analysis; conditions: TDE = time-dependent effect
T3 sequence (whole entry): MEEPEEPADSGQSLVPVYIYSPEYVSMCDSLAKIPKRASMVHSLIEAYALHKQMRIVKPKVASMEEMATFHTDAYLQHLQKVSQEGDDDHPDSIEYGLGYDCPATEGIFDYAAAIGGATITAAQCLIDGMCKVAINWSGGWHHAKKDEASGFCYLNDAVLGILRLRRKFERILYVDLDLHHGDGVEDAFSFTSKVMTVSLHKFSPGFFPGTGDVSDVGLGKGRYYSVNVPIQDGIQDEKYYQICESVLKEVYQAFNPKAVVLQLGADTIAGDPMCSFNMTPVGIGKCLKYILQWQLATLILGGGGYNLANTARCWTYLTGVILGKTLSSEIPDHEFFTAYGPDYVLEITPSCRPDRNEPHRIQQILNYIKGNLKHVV

Histone deacetylase 1 [7] = target: T1, Histone deacetylase 1; assay: Inhibition of human recombinant HDAC1 using Boc-L-Lys (Ac)-AMC as substrate preincubated with compound for 3 hrs measured after 35 mins by spectrofluorometric analysis
Histone deacetylase 2 [8] = target: T2, Histone deacetylase 2; assay: Inhibition of HDAC2 in human MDA-MB-231 cells assessed as inhibition of H4 deacetylation at 50 uM after 24 hrs by Western blot analysis; assay type: cell-based
How it was run: (§1)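 MDA-MB-231 cells grown to 90% confluence in DMEM/10% FBS and treated with probes (50 µM final) or DMSO for 24 h at 37 °C, 5% CO2. Cells lysed in RIPA buffer with protease/phosphatase inhibitors, 25 µg total protein run on SDS-PAGE. Western blot with anti-acetyl histone H4, GAPDH as loading control; three independent experiments.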

Histone deacetylase 1 [9] = target: T1, Histone deacetylase 1; assay: Inhibition of HDAC1 in human MDA-MB-231 cells assessed as inhibition of H4 deacetylation at 50 uM after 24 hrs by Western blot analysis; assay type: cell-based; how it was run: as §1
Histone deacetylase 2 [10] = target: T2, Histone deacetylase 2; assay: Binding affinity to His-tagged human HDAC2 assessed as decrease in biotinylation of HDAC2 at 25 uM preincubated for 24 hrs measured after 1 hr by Western blot analysis in presence of five-fold molar excess of Trichostatin A

T1 sequence (Q13547 whole entry): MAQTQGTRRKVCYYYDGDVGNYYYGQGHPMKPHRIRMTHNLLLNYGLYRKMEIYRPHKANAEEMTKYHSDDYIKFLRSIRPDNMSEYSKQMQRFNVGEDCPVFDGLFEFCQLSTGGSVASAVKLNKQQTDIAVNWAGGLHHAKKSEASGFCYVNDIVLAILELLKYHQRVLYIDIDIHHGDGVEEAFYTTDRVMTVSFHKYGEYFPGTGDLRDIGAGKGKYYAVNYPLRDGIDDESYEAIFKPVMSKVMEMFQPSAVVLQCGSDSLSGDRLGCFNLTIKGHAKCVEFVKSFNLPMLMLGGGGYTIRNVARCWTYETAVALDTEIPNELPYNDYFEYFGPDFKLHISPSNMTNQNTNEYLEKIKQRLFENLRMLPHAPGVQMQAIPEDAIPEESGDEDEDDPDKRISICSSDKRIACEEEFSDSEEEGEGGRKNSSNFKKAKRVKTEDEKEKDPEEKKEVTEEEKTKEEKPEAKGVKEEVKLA
T2 sequence (Q92769 whole entry): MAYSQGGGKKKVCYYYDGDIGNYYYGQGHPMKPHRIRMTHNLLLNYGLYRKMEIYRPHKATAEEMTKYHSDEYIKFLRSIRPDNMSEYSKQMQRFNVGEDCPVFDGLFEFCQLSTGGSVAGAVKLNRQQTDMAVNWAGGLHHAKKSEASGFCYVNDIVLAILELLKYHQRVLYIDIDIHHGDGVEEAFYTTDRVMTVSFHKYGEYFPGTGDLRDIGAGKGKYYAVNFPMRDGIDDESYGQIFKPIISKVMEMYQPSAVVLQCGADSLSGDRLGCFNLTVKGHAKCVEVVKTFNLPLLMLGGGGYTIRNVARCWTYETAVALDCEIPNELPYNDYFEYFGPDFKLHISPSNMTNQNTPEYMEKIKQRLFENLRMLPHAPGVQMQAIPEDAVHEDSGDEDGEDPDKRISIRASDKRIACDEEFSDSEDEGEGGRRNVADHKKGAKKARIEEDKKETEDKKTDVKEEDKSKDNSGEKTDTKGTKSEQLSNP
Sequence of Histone deacetylase 3 (Homo sapiens) (O15379 whole entry): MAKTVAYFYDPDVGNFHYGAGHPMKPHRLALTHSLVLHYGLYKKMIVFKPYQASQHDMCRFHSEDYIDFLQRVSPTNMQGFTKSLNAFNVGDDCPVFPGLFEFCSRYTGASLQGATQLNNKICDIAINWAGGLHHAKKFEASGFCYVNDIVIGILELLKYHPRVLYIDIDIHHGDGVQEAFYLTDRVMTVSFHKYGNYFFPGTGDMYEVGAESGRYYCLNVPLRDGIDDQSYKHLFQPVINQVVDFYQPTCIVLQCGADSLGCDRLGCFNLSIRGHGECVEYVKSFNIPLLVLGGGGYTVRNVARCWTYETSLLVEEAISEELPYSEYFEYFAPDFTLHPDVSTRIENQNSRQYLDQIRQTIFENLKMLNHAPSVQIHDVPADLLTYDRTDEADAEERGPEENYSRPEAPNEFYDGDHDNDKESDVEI

Compound | IC50 (Histone deacetylase 1 [1]) [µM] | inhibition [2] | IC50 (Histone deacetylase 2 [3]) [µM] | IC50 (Histone deacetylase 2 [4]) [µM] | IC50 (Histone deacetylase 2 [5]) [µM] | inhibition [6] | IC50 (Histone deacetylase 1 [7]) [µM] | inhibition (Histone deacetylase 2 [8]) | inhibition (Histone deacetylase 1 [9]) | Activity (Histone deacetylase 2 [10])
Nc1ccc(-c2ccccc2)cc1NC(=O)c1ccccc1 | 0.41 | tde | 0.14 | 0.35 | 1.2 | tde | 0.052 | – | – | –
[N-]=[N+]=NCc1cc(N=[N+]=[N-])cc(C(=O)Nc2cc(-c3cccs3)ccc2N)c1 | 5.6 | tde | – | – | – | tde | 1.4 | Active | Active | Active
[N-]=[N+]=NCCOc1ccc(C(=O)Nc2cc(-c3ccccc3)ccc2N)cc1N=[N+]=[N-] | 23 | tde | – | 6.5 | 34 | tde | 2.7 | Active | Active | Active
[N-]=[N+]=NCc1cc(COC(=O)NCc2ccc(C(=O)Nc3cc(-c4ccccc4)ccc3N)cc2)cc(N=[N+]=[N-])c1 | – | tde | – | – | – | tde | – | Active | Active | Active
[N-]=[N+]=NCCOc1ccc(C(=O)Nc2cc(-c3cccs3)ccc2N)cc1N=[N+]=[N-] | 18 | tde | – | 6.6 | 17 | tde | 3.8 | Active | Active | Active
[N-]=[N+]=NCCC(=O)Nc1ccc(C(=O)Nc2cc(N=[N+]=[N-])ccc2N)cc1 | – | tde | – | – | – | tde | – | – | – | Active
[N-]=[N+]=NCc1cc(N=[N+]=[N-])cc(C(=O)Nc2cc(-c3ccccc3)ccc2N)c1 | – | tde | – | – | – | tde | – | Active | Active | Active
[N-]=[N+]=Nc1ccc(C(=O)Nc2cc(-c3cccs3)ccc2N)cc1 | – | tde | – | – | – | tde | – | Active | Active | –
[N-]=[N+]=NCc1cc(COC(=O)NCc2ccc(C(=O)Nc3cc(-c4cccs4)ccc3N)cc2)cc(N=[N+]=[N-])c1 | – | tde | – | – | – | tde | – | Active | Active | Active
[N-]=[N+]=Nc1ccc(C(=O)Nc2cc(-c3ccccc3)ccc2N)cc1 | – | tde | – | – | – | tde | – | Active | Active | –
[N-]=[N+]=Nc1cccc(COC(=O)NCc2ccc(C(=O)Nc3cc(-c4ccccc4)ccc3N)cc2)c1 | 3.8 | tde | 0.32 | 1 | 3.8 | tde | 0.78 | Active | Active | –
Nc1ccc(-c2ccccc2)cc1NC(=O)c1ccc(CNC(=O)OCc2ccccc2)cc1 | – | tde | – | – | – | tde | – | – | – | –
